The text below walks through data of ChEMBL document CHEMBL1147227, “Annularins A-H: new polyketide metabolites from the freshwater aquatic fungus Annulatascus triseptatus” (2003).

The test system of one experiment is Aspergillus flavus. Kind of experiment: Antifungal activity against Aspergillus flavus NRRL 6541 at 200 ug/disk by standard disk assay. It is filed as functional, organism-based.
In another experiment the test system is Candida albicans. Kind of experiment: Antifungal activity against Candida albicans ATCC 90029 at 200 ug/disk by standard disk assay. It is filed as functional, organism-based.
The test system of a further experiment is Bacillus subtilis. Kind of experiment: Antibacterial activity against Bacillus subtilis ATCC 6051 at 200 ug/disk by standard disk assay. Type of experiment: functional. The note with it: read-out: IZ. The essentials: (§1)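 Paper-disk diffusion assay with 200 µg of test material loaded per disk. Activity was read as the zone of inhibition, recorded in mm.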

Another experiment has as its system Staphylococcus aureus. Kind of experiment: Antibacterial activity against Staphylococcus aureus ATCC 29213 at 200 ug/disk by standard disk assay. Type of experiment: functional. The note with it: read-out: IZ. The essentials:
as §1

The structures appear in SMILES notation. The source made the active and inactive calls. The rule behind the calls is not given here.

On to `CCCc1oc(=O)cc(OC)c1C`, for which the outcome with Aspergillus flavus was inactive.

Consider `CC[C@H](O)c1oc(=O)cc(OC)c1CO`, for which the outcome in the experiment on Candida albicans was inactive. Besides, the zone of inhibition at 200 µg/disc in the experiment on Bacillus subtilis turned out to be 8 mm; with Staphylococcus aureus, 14 mm.

Regarding `CCCc1oc(=O)cc(OC)c1CO`, the outcome in the experiment on Candida albicans was inactive. In the experiment on Bacillus subtilis, the zone of inhibition at 200 µg/disc was found to be 8 mm.

Regarding `CCC1OC(=O)c2c(OC)cc(=O)oc21` (stereo not drawn) [ANNULARIN F], in the experiment on Candida albicans, the result was inactive. In addition, the zone of inhibition at 200 µg/disc with Bacillus subtilis turned out to be 8 mm.
